# Source: paper PMC2813889 (Toxicon : official journal of the International Society on …, 2009)
# Read-outs that look alike come from different tables or passages of the source.
# Assays:
# CYP3A4 = CYP3A4 (Homo sapiens, UniProt P08684); assay: Incubation of OA with recombinant CYP3A4 and CYP3A4 enzyme kinetics; format: in vitro ADME
# [1] = target: protein phosphatase 2A (PP2A) (Homo sapiens, UniProt P67775); assay: Protein phosphatase 2A inhibition assay; format: biochemical
# Outline: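 Colorimetric PP2A inhibition after a published method. Samples incubated 1 h at room temperature and read at 405 nm. A standard curve of the parent toxin was prepared identically to the samples. Isolated metabolite concentrations were set by LC-MS against a single-point calibration (10 μL of 6.2 μM parent toxin, 50 ng). IC50 taken from activity versus log concentration curves.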
# CYP3A5 = CYP3A5 (Homo sapiens, UniProt P20815); assay: Incubation of OA with recombinant CYP3A5; format: in vitro ADME; settings: CYP 3A5 reaction, after 6 hrs of incubation
# [2] = system: CYP1A1, 1A2, 2C8, 2C9, 2C19, 2D6, 2E1; assay: Incubation of OA with the seven other recombinant P450s; format: in vitro ADME, human; settings: same incubation conditions, limit of detection 0.1 ng OA
# [3] = Incubation of OA with pooled human liver microsomes; format: in vitro ADME; settings: 5 mg mL^-1 protein, 5 μM OA, 37 °C, 30 min
# various liver cell lines = settings: depending on cell line; ref Souid-Mensi, et al., 2008; cited from earlier work
# Sequence of CYP3A4 (P08684 whole entry): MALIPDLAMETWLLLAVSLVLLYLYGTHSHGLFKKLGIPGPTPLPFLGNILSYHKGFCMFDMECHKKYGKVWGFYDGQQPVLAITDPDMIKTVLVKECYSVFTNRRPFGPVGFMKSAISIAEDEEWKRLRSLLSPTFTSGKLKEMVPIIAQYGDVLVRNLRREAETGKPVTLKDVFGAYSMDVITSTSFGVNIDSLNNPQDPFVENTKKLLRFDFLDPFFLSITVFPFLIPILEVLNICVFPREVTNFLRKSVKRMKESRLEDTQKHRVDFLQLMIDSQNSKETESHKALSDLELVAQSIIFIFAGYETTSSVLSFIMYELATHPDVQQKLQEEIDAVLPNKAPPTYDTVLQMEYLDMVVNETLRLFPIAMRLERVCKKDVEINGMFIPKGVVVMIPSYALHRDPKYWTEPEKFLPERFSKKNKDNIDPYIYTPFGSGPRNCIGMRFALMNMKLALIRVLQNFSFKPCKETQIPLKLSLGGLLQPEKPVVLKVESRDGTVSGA
# Sequence of protein phosphatase 2A (PP2A) (P67775 whole entry): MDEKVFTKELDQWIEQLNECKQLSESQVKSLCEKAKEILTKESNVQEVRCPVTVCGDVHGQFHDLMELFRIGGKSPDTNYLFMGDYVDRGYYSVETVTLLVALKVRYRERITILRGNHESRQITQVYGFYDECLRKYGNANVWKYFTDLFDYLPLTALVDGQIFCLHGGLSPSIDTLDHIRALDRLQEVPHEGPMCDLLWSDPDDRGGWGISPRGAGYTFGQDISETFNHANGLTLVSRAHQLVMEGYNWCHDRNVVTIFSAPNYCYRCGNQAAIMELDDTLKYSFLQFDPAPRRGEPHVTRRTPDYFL
# Sequence of CYP3A5 (P20815 whole entry): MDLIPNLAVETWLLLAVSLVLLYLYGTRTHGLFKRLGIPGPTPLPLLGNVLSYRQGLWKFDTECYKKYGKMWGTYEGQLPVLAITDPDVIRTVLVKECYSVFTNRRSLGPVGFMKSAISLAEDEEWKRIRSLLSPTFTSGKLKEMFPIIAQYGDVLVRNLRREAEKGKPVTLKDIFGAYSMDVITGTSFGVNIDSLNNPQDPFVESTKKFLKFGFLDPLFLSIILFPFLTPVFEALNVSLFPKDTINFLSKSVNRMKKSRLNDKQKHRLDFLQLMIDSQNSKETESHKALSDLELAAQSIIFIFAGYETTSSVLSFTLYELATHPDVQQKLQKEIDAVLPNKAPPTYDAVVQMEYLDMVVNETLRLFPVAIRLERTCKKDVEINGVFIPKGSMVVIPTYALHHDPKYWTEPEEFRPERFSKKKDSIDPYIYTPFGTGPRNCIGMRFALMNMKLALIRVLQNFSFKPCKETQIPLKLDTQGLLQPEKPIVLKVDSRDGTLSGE
molecule,measurement,setting,value
"C=C1[C@@H](O)[C@@H]2O[C@]3(CC[C@H](/C=C/[C@@H](C)[C@@H]4CC(C)=C[C@@]5(O[C@H](C[C@@](C)(O)C(=O)O)CC[C@H]5O)O4)O3)CC[C@H]2O[C@@H]1[C@@H](O)C[C@H](C)[C@H]1O[C@@]2(CCCCO2)CC[C@H]1C [OA, Okadaic acid]",overall yield of all four metabolites,"CYP3A4; CYP3A4 reaction, after 6 hrs of incubation",31.3%
same,Vmax for the oxidation of OA by CYP3A4,"CYP3A4; double-reciprocal plots, OA 10 μM to 100 μM, 300 pmol 3A4",7.23 nmol of metabolites nmol^-1 min^-1
same,Km,"CYP3A4; human, recombinant CYP3A4",73.4 µM
same,IC50,[1],0.61 nM
same,overall yield of all four metabolites,CYP3A5,6.1%
same,metabolism of OA by the seven other P450s,[2],none of the seven other P450s metabolized OA
same,metabolite formation in pooled human liver microsomes,[3],"four metabolites, identical to those formed in CYP3A4 incubations, were produced"
same,LD50 for OA with various liver cell lines,various liver cell lines,10 to 100 nM
11S-hydroxy okadaic acid [metabolite 2],IC50,"[1]; read-out: IC50, inhibition of PP2A, 1 h at room temperature, read at 405 nm",1.34 nM
